According to ChEMBL document CHEMBL1144531, “Novel selective inhibitors of neutral endopeptidase for the treatment of female sexual arousal disorder” (Bioorg Med Chem, 2007):

How the values were obtained:
[1] = Inhibition of dog kidney cortex NEP at pH 7; design: species or system Canis lupus familiaris
[2] = organism: Sus scrofa; experiment: Inhibition of pig ACE
Outline: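 Porcine ACE; same format as the NEP assay. Substrate o-aminobenzoyl-Gly-Gly-p-nitro-Phe-Pro-OH, 10 µM final, in 50 mM Tris-Cl pH 7.4 (37 °C) with 300 mM NaCl. Stopped with 2 mM EDTA; fluorescence read-out. IC50 from dilution series.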

[3] = target: T1, Endothelin-converting enzyme 1 (Homo sapiens) (UniProt P42892); experiment: Inhibition of human ECE1
T1 sequence (whole entry): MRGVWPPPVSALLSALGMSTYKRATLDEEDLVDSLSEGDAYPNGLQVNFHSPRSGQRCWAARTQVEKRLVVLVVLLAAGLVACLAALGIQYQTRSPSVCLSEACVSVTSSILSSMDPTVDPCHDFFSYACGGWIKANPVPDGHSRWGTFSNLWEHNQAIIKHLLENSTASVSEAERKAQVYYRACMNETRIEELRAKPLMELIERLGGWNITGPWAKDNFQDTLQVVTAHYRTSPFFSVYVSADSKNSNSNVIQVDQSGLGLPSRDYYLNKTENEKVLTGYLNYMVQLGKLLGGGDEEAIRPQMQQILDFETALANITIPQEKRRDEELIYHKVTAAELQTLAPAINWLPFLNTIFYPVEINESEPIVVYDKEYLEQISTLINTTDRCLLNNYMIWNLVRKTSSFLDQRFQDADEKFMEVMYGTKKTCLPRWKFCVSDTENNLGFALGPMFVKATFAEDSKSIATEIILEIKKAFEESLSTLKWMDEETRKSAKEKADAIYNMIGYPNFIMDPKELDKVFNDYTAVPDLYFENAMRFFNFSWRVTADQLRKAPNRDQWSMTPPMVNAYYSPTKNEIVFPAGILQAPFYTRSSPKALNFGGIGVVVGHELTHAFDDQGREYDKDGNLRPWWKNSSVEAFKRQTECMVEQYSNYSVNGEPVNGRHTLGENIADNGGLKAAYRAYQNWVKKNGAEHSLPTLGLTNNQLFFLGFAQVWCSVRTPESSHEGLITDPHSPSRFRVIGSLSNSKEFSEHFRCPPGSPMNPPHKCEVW
Outline: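 Human ECE-1, run like the ACE assay (50 mM Tris-Cl pH 7.4, 300 mM NaCl, EDTA stop), with Big ET-1 as substrate. IC50 from dilution series.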

[4] = Distribution coefficient, log D in n-octanol and phosphate buffer at pH 7.4; assay type: physicochemical
[5] = Metabolic stability in human liver microsomes at 1 uM; assay type: ADME, Microsome
Outline: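 Human liver microsomes, 1 µM compound with 0.5 µM CYP. Reported as first-order compound disappearance half-life.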

[6] = Permeability from apical to basolateral side of the Caco-2 cell membrane at pH 7.4; assay type: ADME, cell-based; conditions: human, Caco-2, pH 7.4
Outline: (§1)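 Caco-2 monolayers; apparent permeability (Papp) measured with pH 7.4 in both apical and basolateral chambers.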

[7] = Inhibition of dog kidney cortex NEP at pH 7.4; design: species or system Canis lupus familiaris
[8] = Clearance in rat at 1 mg/kg, iv and 1 mg/kg, po; assay type: ADME, organism-based; conditions: in vivo
Outline: (§2)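 Male CD rats, jugular vein cannulated under general anaesthesia; dosed 1 mg/kg iv (tail vein) and po (gavage). Serial 0.2 ml blood samples taken from the cannula into heparin, centrifuged to plasma, stabilised with 0.01 parts 85% phosphoric acid, frozen. Plasma levels measured by LC–MS–MS after C18 solid-phase extraction, with internal standard.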

[9] = Volume of distribution in rat at 1 mg/kg, iv and 1 mg/kg, po; assay type: ADME, organism-based; conditions: in vivo, read-out: Vdss; outline: as §2
[10] = Half life in rat at 1 mg/kg, iv and 1 mg/kg, po; assay type: ADME, organism-based; conditions: in vivo; outline: as §2
[11] = Fraction unbound ligand in rat at 1 mg/kg, iv and 1 mg/kg, po; assay type: ADME, organism-based; conditions: in vivo
Outline: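 Fraction unbound in rat plasma measured at 1 µg/ml by equilibrium dialysis against isotonic Krebs–Ringer bicarbonate buffer, pH 7.4.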

[12] = Oral bioavailability in rat at 1 mg/kg, iv and 1 mg/kg, po; assay type: ADME, organism-based; conditions: in vivo; outline: as §2
[13] = organism: Homo sapiens; experiment: Protein binding in human plasma at 1 ug/ml by equilibrium dialysis; conditions: read-out: PPB (converted)
[14] = Permeability from basolateral to apical side of the Caco-2 cell membrane at pH 7.4; assay type: ADME, cell-based; conditions: human, Caco-2, pH 7.4; outline: as §1
[15] = target: T2, Neprilysin (Rattus norvegicus, UniProt P07861); experiment: Inhibition of rat NEP
T2 sequence (P07861 whole entry): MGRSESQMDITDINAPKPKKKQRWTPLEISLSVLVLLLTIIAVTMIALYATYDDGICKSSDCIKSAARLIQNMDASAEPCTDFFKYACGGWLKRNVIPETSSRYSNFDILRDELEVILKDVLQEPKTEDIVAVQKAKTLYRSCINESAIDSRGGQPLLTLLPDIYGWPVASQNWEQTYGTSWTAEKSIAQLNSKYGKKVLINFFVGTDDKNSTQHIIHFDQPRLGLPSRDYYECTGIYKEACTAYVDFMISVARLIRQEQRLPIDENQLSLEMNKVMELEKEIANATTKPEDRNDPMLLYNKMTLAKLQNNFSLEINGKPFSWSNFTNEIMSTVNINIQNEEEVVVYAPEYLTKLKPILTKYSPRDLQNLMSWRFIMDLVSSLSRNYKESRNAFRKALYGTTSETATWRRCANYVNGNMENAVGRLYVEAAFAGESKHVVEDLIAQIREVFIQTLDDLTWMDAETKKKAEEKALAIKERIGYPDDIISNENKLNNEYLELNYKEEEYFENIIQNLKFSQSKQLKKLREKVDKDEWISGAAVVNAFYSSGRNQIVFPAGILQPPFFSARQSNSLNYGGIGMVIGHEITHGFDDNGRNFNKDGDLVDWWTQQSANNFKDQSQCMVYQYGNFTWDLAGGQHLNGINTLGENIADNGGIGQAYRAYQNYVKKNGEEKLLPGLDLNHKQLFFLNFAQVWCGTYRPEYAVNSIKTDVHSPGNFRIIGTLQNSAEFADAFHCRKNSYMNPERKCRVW
Outline: (§3)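 Fluorogenic assay with Abz-D-Arg-Arg-Leu-EDDnp as substrate (solution at 50 µM before mixing). Inhibitor is pre-mixed with substrate, and enzyme is added, diluted so that conversion stays at or below ~10% in 1 h. Incubation runs 1 h at 37 °C with shaking in Tris–Cl, then is stopped with phosphoramidon. Read-out is Ex320/Em420. Each IC50 uses a 10-point half-log series in duplicate.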

[16] = target: T3, Neprilysin (Oryctolagus cuniculus, UniProt P08049); experiment: Inhibition of rabbit NEP; outline: as §3
T3 sequence (P08049 whole entry): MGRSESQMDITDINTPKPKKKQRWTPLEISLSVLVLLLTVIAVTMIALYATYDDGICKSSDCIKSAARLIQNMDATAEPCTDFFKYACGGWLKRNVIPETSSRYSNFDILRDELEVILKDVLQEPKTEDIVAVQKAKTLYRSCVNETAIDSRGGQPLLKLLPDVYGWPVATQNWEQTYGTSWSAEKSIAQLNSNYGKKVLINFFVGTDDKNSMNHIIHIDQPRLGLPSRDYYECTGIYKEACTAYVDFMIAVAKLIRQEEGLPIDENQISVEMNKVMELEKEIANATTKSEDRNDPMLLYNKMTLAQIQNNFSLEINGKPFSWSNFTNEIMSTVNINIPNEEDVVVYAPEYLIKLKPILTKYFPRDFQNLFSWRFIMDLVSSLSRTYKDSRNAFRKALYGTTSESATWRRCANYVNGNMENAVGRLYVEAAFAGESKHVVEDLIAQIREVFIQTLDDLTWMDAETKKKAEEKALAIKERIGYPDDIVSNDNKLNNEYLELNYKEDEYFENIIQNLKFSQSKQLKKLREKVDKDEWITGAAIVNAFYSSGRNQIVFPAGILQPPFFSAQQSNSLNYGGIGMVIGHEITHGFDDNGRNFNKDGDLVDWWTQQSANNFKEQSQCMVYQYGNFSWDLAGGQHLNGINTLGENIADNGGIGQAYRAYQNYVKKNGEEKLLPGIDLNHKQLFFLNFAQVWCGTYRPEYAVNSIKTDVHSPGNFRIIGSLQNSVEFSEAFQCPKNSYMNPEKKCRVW

[17] = Tmax in rat at 1 mg/kg, iv and 1 mg/kg, po; assay type: ADME, organism-based; conditions: in vivo; outline: as §2

Compound | IC50 [1] [nM] | Activity [2] [µM] | further results
COCCC(CC1(C(=O)N[C@@H]2C[C@H]2c2ccc(F)cc2)CCCC1)C(=O)O (relative stereo) | 40 | > 3 | –
COCC(CC1(C(=O)N[C@H]2C[C@@H]2c2ccc(Cl)cc2)CCCC1)C(=O)O (relative stereo) | 20 | > 3 | –
COCCC(CC1(C(=O)NCCOc2ccc(OC)cc2)CCCC1)C(=O)O (stereo not drawn) | 35 | > 3 | –
COCCC(CC1(C(=O)NCCc2ccc(OC)cc2)CCCC1)C(=O)O (stereo not drawn) | 369 | > 3 | –
COCCC(CC1(C(=O)NCCc2ccccc2)CCCC1)C(=O)O (stereo not drawn) | 500 | > 3 | –
COCCC(CC1(C(=O)NC(C)Cc2ccccc2)CCCC1)C(=O)O (stereo not drawn) | 426 | > 3 | –
CCCC(CC1(C(=O)Nc2nnc(CC)s2)CCCC1)C(=O)O (stereo not drawn) | 60 | > 3 | –
COCCC(CC1(C(=O)N[C@H]2C[C@@H]2c2ccccc2)CCCC1)C(=O)O (relative stereo) | 100 | > 3 | –
COCC(CC1(C(=O)N[C@H]2C[C@@H]2c2ccccc2)CCCC1)C(=O)O (relative stereo) | 65 | > 3 | –
CCCC(CC1(C(=O)N[C@H]2C[C@@H]2c2ccccc2)CCCC1)C(=O)O (relative stereo) | 160 | > 3 | –
CCC[C@H](CC1(C(=O)Nc2nnc(CC)s2)CCCC1)C(=O)O | 23.7 | > 3 | Activity [3]: > 3 µM; logD [4]: 0.5; half-life at 1 µM [5]: > 2 h; Papp A→B [6]: 9 ×10⁻⁶ cm/s; clearance [8]: 3 mL/min/kg; Vd [9]: 0.44 L/kg; half-life [10]: 1.7 h; Fu [11]: 0.106
COCCC(CC1(C(=O)N[C@H]2C[C@@H]2c2ccc(Cl)cc2)CCCC1)C(=O)O (relative stereo) | 21 | > 3 | –
COCCC(CC1(C(=O)NCCCc2ccccc2)CCCC1)C(=O)O (stereo not drawn) | 35 | > 3 | –

These reach a lower IC50 [1]. Values come first.

IC50 [1] [nM] | Activity [2] [µM] | Compound | further results
11 | > 3 | COCCC(CC1(C(=O)NC2(CO)Cc3ccccc3C2)CCCC1)C(=O)O (stereo not drawn) | –
5 | > 3 | COCCC(CC1(C(=O)Nc2nnc(Cc3ccccc3)s2)CCCC1)C(=O)O (stereo not drawn) | –
2 | > 3 | COCC[C@H](CC1(C(=O)NCCCc2ccc(F)cc2)CCCC1)C(=O)O | Activity [3]: > 3 µM; logD [4]: 0.5; half-life at 1 µM [5]: > 2 h; Papp A→B [6]: 12 ×10⁻⁶ cm/s; IC50 [7]: 8.8 nM; clearance [8]: 13 mL/min/kg; Vd [9]: 2.7 L/kg; half-life [10]: 2.4 h; fraction unbound [11]: 0.138; bioavailability [12]: 138%; fraction unbound at 1 ug/ml [13]: 0.124
8 | > 3 | CCCCCCCNC(=O)C1(CC(CCOC)C(=O)O)CCCC1 (stereo not drawn) | –
0.9 | > 3 | COCC[C@H](CC1(C(=O)NCCCc2ccc(Cl)cc2)CCCC1)C(=O)O | Activity [3]: > 3 µM; logD [4]: 1; half-life at 1 µM [5]: > 2 h; Papp A→B [6]: 12 ×10⁻⁶ cm/s; Papp B→A [14]: 14 ×10⁻⁶ cm/s; IC50 [15]: 0.6 nM; IC50 [16]: 0.8 nM; IC50 [7]: 3.8 nM; clearance [8]: 3.5 mL/min/kg; Vd [9]: 0.6 L/kg; half-life [10]: 1.9 h; fraction unbound [11]: 0.083; bioavailability [12]: 70%
2 | > 3 | COCCC(CC1(C(=O)NCCCc2ccc(OC)cc2)CCCC1)C(=O)O (stereo not drawn) | –
15 | > 3 | COCCC(CC1(C(=O)NCCCc2ccc(F)cc2)CCCC1)C(=O)O (stereo not drawn) | –
8 | > 3 | COCC[C@H](CC1(C(=O)N[C@@H]2C[C@H]2c2ccc(OC)cc2)CCCC1)C(=O)O | Activity [3]: > 3 µM; logD [4]: 0.3; half-life at 1 µM [5]: > 2 h; Papp A→B [6]: 7 ×10⁻⁶ cm/s; IC50 [7]: 5.7 nM; fraction unbound at 1 ug/ml [13]: 0.032
17 | > 3 | CCCCc1ccnc(NC(=O)C2(CC(CCOC)C(=O)O)CCCC2)c1 (stereo not drawn) | –
5.4 | > 3 | COCC[C@H](CC1(C(=O)NC2(CO)Cc3ccccc3C2)CCCC1)C(=O)O | Activity [3]: > 3 µM; logD [4]: -0.2; half-life at 1 µM [5]: > 2 h; Papp A→B [6]: 1 ×10⁻⁶ cm/s; Papp B→A [14]: 2.5 ×10⁻⁶ cm/s; IC50 [7]: 14.2 nM; clearance [8]: 18 mL/min/kg; Vd [9]: 7.5 L/kg; half-life [10]: 4.8 h; fraction unbound [11]: 0.088; bioavailability [12]: 109%; Tmax [17]: < 1 h; fraction unbound at 1 ug/ml [13]: 0.228
2 | > 3 | COCCC(CC1(C(=O)NCCCc2ccc(Cl)cc2)CCCC1)C(=O)O (stereo not drawn) | –
10 | > 3 | CCCCC[C@@H]1C[C@H]1NC(=O)C1(CC(CCOC)C(=O)O)CCCC1 (relative stereo) | –
8 | > 3 | COCCC(CC1(C(=O)N[C@@H]2C[C@H]2c2ccc(OC)cc2)CCCC1)C(=O)O (relative stereo) | –
